Laboratory results as given in ChEMBL document CHEMBL1153278, “Discovery of novel non-peptidic beta-alanine piperazine amide derivatives and their optimization to achiral, easily accessible, potent and selective somatostatin sst1 receptor antagonists” (Bioorg Med Chem Lett, 2009).

Columns and labels:
Rattus norvegicus = species: Rattus norvegicus; test: Selectivity for rat sst1 receptor over rat sst2 receptor
[1] = molecular target: Somatostatin receptor type 1 (Rattus norvegicus, UniProt P28646); test: Binding affinity to rat sst1 receptor
How it was run: (§1)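 Receptor binding run on rat sst1 and sst2 and on human sst1–sst5; affinities given as pKd, mean ± SEM of 3–6 experiments.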

[2] = molecular target: Somatostatin receptor type 2 (Rattus norvegicus, UniProt P30680); test: Binding affinity to rat sst2 receptor; how it was run: as §1
[3] = molecular target: T1, Somatostatin receptor type 1 (Homo sapiens, UniProt P30872); test: Antagonist activity at human sst1 receptor assessed as inhibition of forskolin-stimulated cAMP accumulation by luciferase assay; format: functional
D(4) dopamine receptor = molecular target: T2, D(4) dopamine receptor (Homo sapiens, UniProt P21917); test: Binding affinity to dopamine D4 receptor
T2 sequence (P21917 whole entry): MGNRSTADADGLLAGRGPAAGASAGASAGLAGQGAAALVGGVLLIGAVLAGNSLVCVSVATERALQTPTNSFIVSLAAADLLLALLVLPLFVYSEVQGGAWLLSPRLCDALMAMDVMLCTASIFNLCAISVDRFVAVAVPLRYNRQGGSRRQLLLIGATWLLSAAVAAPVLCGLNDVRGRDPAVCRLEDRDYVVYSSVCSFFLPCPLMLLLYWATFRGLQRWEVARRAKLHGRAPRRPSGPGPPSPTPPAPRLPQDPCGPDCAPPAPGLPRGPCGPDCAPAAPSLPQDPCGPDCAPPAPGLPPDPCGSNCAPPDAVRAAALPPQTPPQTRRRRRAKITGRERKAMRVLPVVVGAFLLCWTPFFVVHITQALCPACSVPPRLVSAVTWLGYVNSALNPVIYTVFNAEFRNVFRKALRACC

[4] = molecular target: Somatostatin receptor type 4 (Homo sapiens, UniProt P31391); test: Binding affinity to human sst4 receptor; how it was run: as §1
[5] = Ratio of drug level in brain to plasma in mouse at 10 umol/kg, iv and 30 umol/kg, po; format: ADME, organism-based
How it was run: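 Pharmacokinetic study in mice given a single intravenous dose or an oral dose. Drug concentrations were measured in plasma and brain over time after each route. The brain/plasma concentration ratio was derived for each route.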

Cytochrome P450 3A4 = Cytochrome P450 3A4 (Homo sapiens, UniProt P08684); test: Inhibition of human CYP3A4 by microplate-based direct fluorometric assay; format: ADME
Cytochrome P450 2D6 = Cytochrome P450 2D6 (Homo sapiens, UniProt P10635); test: Inhibition of human CYP2D6 by microplate-based direct fluorometric assay; format: ADME
[6] = Tmax in mouse at 10 umol/kg, iv and 30 umol/kg, po; format: ADME, organism-based; conditions: in vivo
How it was run: (§2)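 Mice dosed by the intravenous and the oral route; drug levels followed in both plasma and brain; apparent terminal half-life taken from plasma; oral bioavailability estimated.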

D(2) dopamine receptor = D(2) dopamine receptor (Homo sapiens, UniProt P14416); test: Binding affinity to dopamine D2 receptor
[7] = molecular target: Somatostatin receptor type 1 (Rattus norvegicus) (UniProt P28646); test: Antagonist activity at rat sst1 receptor assessed as inhibition of forskolin-stimulated cAMP accumulation by luciferase assay; format: functional
[8] = molecular target: Somatostatin receptor type 2 (Homo sapiens, UniProt P30874); test: Binding affinity to human sst2 receptor; how it was run: as §1
Cytochrome P450 1A2 = molecular target: T3, Cytochrome P450 1A2 (Homo sapiens, UniProt P05177); test: Inhibition of human CYP1A2 by microplate-based direct fluorometric assay; format: ADME
T3 sequence (P05177 whole entry): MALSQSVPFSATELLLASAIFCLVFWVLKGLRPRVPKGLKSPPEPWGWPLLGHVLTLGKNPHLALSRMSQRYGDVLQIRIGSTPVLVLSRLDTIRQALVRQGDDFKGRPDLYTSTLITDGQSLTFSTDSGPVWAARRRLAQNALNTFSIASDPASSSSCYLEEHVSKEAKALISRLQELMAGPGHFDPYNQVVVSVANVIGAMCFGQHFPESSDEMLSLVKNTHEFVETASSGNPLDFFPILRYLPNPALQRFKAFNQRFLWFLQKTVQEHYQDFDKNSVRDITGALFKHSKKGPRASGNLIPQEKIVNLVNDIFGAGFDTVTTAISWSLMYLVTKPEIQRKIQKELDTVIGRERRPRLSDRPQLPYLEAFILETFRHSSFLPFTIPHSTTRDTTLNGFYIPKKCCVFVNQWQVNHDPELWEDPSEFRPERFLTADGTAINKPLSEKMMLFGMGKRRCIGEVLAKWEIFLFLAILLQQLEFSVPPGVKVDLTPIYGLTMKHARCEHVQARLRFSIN

[9] = molecular target: Somatostatin receptor type 3 (Homo sapiens, UniProt P32745); test: Binding affinity to human sst3 receptor; how it was run: as §1
[10] = Apparent terminal half life in mouse plasma at 10 umol/kg, iv and 30 umol/kg, po; format: ADME, organism-based; conditions: read-out: beta t1/2 (converted); how it was run: as §2
Cytochrome P450 2C19 = Cytochrome P450 2C19 (Homo sapiens, UniProt P33261); test: Inhibition of human CYP2C19 by microplate-based direct fluorometric assay; format: ADME
[11] = molecular target: T1, Somatostatin receptor type 1; test: Binding affinity to human sst1 receptor; how it was run: as §1
[12] = Oral bioavailability in mouse at 30 umol/kg; format: ADME, organism-based; conditions: in vivo; how it was run: as §2
V79 = test: Genotoxicity in Chinese hamster V79 cells by micronucleus test; format: toxicity, cell-based, Cricetulus griseus
[13] = Binding affinity to adrenergic alpha1 receptor
[14] = molecular target: Somatostatin receptor type 5 (Homo sapiens, UniProt P35346); test: Binding affinity to human sst5 receptor; how it was run: as §1
Sequence of Somatostatin receptor type 5 (P35346 whole entry): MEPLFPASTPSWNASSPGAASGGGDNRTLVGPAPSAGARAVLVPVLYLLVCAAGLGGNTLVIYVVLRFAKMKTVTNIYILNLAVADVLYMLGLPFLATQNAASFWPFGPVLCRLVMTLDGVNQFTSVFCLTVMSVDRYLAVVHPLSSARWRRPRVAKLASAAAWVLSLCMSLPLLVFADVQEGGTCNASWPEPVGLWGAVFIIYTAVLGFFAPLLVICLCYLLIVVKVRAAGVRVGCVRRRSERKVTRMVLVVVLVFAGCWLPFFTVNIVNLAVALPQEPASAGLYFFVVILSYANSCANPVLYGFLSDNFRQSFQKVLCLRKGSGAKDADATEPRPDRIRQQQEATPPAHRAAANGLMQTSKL

Sequence of Somatostatin receptor type 2 (Homo sapiens, UniProt P30874) (P30874 whole entry): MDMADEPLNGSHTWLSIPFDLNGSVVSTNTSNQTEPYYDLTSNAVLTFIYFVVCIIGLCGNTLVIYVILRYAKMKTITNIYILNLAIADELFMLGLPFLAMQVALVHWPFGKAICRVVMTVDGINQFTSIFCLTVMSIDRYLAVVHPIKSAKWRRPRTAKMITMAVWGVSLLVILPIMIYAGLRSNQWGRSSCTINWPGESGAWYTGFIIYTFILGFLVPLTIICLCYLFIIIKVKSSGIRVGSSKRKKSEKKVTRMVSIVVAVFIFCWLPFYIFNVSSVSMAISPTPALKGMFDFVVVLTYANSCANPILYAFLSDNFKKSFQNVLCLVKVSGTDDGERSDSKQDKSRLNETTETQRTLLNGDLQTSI
Sequence of Somatostatin receptor type 1 (Rattus norvegicus, UniProt P28646) (P28646 whole entry): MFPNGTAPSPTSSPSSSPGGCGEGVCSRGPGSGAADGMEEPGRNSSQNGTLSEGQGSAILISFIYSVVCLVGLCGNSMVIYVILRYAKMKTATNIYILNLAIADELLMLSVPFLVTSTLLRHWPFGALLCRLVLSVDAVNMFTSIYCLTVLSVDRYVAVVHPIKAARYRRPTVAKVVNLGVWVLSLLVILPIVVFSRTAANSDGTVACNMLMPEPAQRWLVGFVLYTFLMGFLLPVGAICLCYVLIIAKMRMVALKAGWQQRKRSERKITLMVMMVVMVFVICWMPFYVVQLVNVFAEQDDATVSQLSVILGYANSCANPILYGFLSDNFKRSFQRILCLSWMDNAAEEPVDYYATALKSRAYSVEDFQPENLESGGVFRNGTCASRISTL
Sequence of Somatostatin receptor type 4 (P31391 whole entry): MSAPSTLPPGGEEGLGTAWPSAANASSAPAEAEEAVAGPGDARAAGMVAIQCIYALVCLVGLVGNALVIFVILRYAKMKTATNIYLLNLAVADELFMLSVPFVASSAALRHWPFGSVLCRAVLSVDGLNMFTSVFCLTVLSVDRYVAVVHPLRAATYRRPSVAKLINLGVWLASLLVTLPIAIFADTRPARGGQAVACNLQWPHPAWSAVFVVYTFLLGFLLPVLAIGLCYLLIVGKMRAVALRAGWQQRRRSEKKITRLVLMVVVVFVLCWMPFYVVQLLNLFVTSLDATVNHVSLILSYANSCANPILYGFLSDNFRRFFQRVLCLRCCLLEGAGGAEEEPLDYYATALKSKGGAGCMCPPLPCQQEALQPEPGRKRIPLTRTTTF
Sequence of Somatostatin receptor type 2 (Rattus norvegicus, UniProt P30680) (P30680 whole entry): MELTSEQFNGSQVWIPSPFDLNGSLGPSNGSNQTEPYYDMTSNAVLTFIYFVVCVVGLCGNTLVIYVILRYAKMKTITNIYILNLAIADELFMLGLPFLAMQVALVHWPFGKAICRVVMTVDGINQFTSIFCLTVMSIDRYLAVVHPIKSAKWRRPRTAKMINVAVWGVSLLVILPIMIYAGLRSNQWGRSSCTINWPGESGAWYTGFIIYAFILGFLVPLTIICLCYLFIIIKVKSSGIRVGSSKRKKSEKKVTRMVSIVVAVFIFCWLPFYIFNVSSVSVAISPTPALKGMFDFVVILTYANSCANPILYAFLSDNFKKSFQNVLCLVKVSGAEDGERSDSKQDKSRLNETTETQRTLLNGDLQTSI
Sequence of Somatostatin receptor type 3 (P32745 whole entry): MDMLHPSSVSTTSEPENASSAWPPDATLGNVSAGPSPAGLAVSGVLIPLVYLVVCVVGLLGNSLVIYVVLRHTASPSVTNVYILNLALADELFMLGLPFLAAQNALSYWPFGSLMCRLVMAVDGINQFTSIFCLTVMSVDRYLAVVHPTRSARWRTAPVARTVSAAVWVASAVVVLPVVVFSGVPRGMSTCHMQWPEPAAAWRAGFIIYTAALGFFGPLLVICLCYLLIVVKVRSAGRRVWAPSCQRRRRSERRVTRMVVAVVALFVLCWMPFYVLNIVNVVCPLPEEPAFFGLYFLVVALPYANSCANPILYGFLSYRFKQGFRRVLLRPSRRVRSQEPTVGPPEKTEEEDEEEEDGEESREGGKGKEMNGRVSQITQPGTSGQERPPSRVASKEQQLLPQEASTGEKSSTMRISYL
T1 sequence (P30872 whole entry): as the sequence (P28646 whole entry) above, with P8S, T11S, S16P, G20S, V25G, C26G, S32A, S45A, A385T, S389T counted along it
Sequence of Cytochrome P450 3A4 (P08684 whole entry): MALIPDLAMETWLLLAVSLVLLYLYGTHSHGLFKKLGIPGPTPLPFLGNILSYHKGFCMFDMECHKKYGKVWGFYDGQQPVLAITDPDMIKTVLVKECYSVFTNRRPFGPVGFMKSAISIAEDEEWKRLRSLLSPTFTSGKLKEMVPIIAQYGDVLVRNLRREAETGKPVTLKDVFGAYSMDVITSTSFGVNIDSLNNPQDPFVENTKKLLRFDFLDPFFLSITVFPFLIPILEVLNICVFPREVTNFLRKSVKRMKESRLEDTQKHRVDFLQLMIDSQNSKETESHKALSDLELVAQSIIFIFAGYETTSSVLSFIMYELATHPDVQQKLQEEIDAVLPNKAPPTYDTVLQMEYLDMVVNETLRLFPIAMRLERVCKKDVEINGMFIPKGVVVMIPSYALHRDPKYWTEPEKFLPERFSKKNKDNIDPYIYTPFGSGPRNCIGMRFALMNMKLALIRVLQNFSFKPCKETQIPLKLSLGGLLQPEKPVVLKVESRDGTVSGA
Sequence of Somatostatin receptor type 1 (Rattus norvegicus) (P28646 whole entry): as the sequence (P28646 whole entry) above
Sequence of D(2) dopamine receptor (P14416 whole entry): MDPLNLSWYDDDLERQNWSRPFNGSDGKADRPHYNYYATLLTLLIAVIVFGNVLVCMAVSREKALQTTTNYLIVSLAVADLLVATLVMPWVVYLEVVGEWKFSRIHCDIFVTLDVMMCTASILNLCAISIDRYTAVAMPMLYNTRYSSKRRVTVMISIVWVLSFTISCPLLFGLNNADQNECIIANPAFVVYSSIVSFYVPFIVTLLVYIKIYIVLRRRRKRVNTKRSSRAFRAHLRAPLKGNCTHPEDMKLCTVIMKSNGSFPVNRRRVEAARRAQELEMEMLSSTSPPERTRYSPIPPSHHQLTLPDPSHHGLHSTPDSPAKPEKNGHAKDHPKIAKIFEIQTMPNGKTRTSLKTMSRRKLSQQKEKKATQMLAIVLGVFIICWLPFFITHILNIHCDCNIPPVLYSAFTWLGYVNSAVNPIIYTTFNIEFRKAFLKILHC
Sequence of Cytochrome P450 2D6 (P10635 whole entry): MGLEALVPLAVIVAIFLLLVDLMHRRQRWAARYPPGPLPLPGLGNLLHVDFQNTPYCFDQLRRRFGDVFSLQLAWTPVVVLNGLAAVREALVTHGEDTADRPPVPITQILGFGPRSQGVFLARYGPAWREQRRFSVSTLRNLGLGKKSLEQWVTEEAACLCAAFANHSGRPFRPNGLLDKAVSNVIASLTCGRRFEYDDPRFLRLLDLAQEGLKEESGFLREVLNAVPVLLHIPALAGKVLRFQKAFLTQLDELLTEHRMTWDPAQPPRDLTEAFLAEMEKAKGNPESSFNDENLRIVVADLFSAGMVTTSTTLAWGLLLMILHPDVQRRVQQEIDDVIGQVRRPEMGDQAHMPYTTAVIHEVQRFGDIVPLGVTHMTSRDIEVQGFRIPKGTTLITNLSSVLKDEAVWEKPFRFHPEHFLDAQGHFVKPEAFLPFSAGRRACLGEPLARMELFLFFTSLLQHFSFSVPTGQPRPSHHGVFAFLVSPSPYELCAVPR
Sequence of Cytochrome P450 2C19 (P33261 whole entry): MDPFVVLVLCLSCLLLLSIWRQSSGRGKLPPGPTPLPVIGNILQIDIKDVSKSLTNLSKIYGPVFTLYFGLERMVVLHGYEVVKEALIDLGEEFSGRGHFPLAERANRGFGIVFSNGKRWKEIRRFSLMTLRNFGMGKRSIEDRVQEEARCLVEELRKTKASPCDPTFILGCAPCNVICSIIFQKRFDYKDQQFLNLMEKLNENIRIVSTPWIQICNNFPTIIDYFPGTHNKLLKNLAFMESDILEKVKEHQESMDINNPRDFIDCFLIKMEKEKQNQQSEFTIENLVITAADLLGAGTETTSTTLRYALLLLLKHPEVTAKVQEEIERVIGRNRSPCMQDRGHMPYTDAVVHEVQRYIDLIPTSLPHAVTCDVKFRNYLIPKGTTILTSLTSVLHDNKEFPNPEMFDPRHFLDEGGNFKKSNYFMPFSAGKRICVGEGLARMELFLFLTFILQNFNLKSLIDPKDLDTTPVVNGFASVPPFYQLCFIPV

| Kd [1] [nM] | Kd [2] [nM] | Compound | further results |
| --- | --- | --- | --- |
| 0.708 | 6920 | CN(CCC(=O)N1CCN(c2ccc([N+](=O)[O-])cc2)CC1)CCC1c2ccccc2-c2ccccc21 | fold change (FC) (Rattus norvegicus): > 1000 |
| 7.08 | 4070 | C=CCN(CCC(=O)N1CCN(c2ccc([N+](=O)[O-])cc2)CC1)CCC1c2ccccc2-c2ccccc21 | – |
| 18.2 | 3470 | CN(CCC(=O)N1CCN(c2ccc([N+](=O)[O-])cc2)CC1)CCC1c2ccccc2CCc2ccccc21 | fold change (FC) (Rattus norvegicus): > 100 |
| 1.7 | – | CN(CCC(=O)N1CCN(c2ccc(Cl)cc2)CC1)CCC1c2ccccc2-c2ccccc21 | – |
| 3.63 | – | CN(CCC(=O)N1CCN(c2cccc(F)c2)CC1)CCC1c2ccccc2-c2ccccc21 | – |
| 24 | – | CN(CCC(=O)N1CCN(c2ccccc2Cl)CC1)CCC1c2ccccc2-c2ccccc21 | – |
| 1.91 | – | CN(CCC(=O)N1CCN(c2ccc(Cl)c(Cl)c2)CC1)CCC1c2ccccc2-c2ccccc21 | – |
| 1.95 | – | CN(CCC(=O)N1CCN(c2ccc(F)cc2)CC1)CCC1c2ccccc2-c2ccccc21 | – |
| 0.575 | 19500 | CN(CCC(=O)N1CCN(c2ccc(F)c(F)c2)CC1)CCC1c2ccccc2-c2ccccc21.Cl | pKb [3]: 8.46; Kd (D(4) dopamine receptor): 126 nM; Kd [4]: 2400 nM; Kp [5]: > 1; IC50 (Cytochrome P450 3A4): > 10000 nM; IC50 (Cytochrome P450 2D6): 1300 nM; Tmax [6]: 1 h; Kd (D(2) dopamine receptor): 776 nM; pKb [7]: 8.55; Kd [8]: 12300 nM; IC50 (Cytochrome P450 1A2): > 10000 nM; Kd [9]: 2690 nM; half-life [10]: 6 h; fold change (FC) (Rattus norvegicus): > 10000; IC50 (Cytochrome P450 2C19): > 10000 nM; Kd [11]: 5.37 nM; bioavailability [12]: 7%; Activity (V79): Non-toxic; pKd [13]: 6.53 |
| > 1000 | – | Cc1cccc(C)c1N1CCN(C(=O)CCN(C)CCC2c3ccccc3-c3ccccc32)CC1 | – |
| 77.6 | 8710 | CN(CCC(=O)N1CCN(c2ccc([N+](=O)[O-])cc2)CC1)CCc1cccc2ccccc12 | – |
| 12.6 | 6030 | CN(CCC(=O)N1CCN(c2ccc([N+](=O)[O-])cc2)CC1)CCC1c2ccccc2Sc2ccccc21 | – |
| 6.61 | – | CN(CCC(=O)N1CCN(c2ccc(=O)n(C)n2)CC1)CCC1c2ccccc2-c2ccccc21 | – |
| 4.57 | – | CN(CCC(=O)N1CCN(c2ccccc2C#N)CC1)CCC1c2ccccc2-c2ccccc21 | – |
| 275 | 16600 | CN(CCC(=O)N1CCN(c2ccc([N+](=O)[O-])cc2)CC1)CCc1ccc2ccccc2c1 | – |
| 0.741 | 4170 | CN(CCC(=O)N1CCN(c2ccc3nonc3c2)CC1)CCC1c2ccccc2-c2ccccc21 | Kd [4]: 1150 nM; Kd [8]: 4170 nM; Kd [9]: 1200 nM; fold change (FC) (Rattus norvegicus): > 10000; Kd [11]: 2.63 nM |
| 11.5 | 5130 | CN(CCC(=O)N1CCN(c2ccc([N+](=O)[O-])cc2)CC1)CCC1c2ccccc2C=Cc2ccccc21 | – |

| Kd [1] [nM] | Kd [2] [nM] | Compound | further results |
| --- | --- | --- | --- |
| 29.5 | 18600 | CN(CCC(=O)N1CCN(c2ccc([N+](=O)[O-])cc2)CC1)CCC1c2ccccc2Cc2ccccc21 | – |
| 0.891 | 6760 | CN(CCC(=O)N1CCN(c2ccc([N+](=O)[O-])cc2)CC1)CCC1c2ccccc2Oc2ccccc21 | fold change (FC) (Rattus norvegicus): > 1000 |
| 17.8 | – | CN(CCC(=O)N1CCN(c2cccc(Cl)c2)CC1)CCC1c2ccccc2-c2ccccc21 | – |
| 0.776 | 6460 | CN(CCC(=O)N1CCN(c2ccc(F)c(F)c2)CC1)CCC1c2ccccc2Oc2ccccc21 | pKb [3]: 8.13; Kd (D(4) dopamine receptor): 490 nM; Kd [4]: 3390 nM; Kp [5]: > 1; IC50 (Cytochrome P450 3A4): > 10000 nM; IC50 (Cytochrome P450 2D6): < 1000 nM; Tmax [6]: 1 h; Kd (D(2) dopamine receptor): 490 nM; pKb [7]: 7.93; Kd [8]: 6920 nM; Kd [14]: 14500 nM; IC50 (Cytochrome P450 1A2): > 10000 nM; Kd [9]: 2820 nM; half-life [10]: 11 h; fold change (FC) (Rattus norvegicus): > 10000; IC50 (Cytochrome P450 2C19): > 10000 nM; Kd [11]: 1.62 nM; bioavailability [12]: 19%; Activity (V79): Non-toxic; pKd [13]: 6.55 |
| 3.31 | – | CN(CCC(=O)N1CCN(c2ccc(F)cc2F)CC1)CCC1c2ccccc2-c2ccccc21 | – |
| 45.7 | 6920 | O=C(CCN(CCC1c2ccccc2-c2ccccc21)CC1CC1)N1CCN(c2ccc([N+](=O)[O-])cc2)CC1 | – |
| 0.955 | 1820 | CCN(CCC(=O)N1CCN(c2ccc([N+](=O)[O-])cc2)CC1)CCC1c2ccccc2-c2ccccc21 | – |
| 21.4 | – | CN(CCC(=O)N1CCN(c2ccncc2)CC1)CCC1c2ccccc2-c2ccccc21 | – |
| 1.1 | – | CN(CCC(=O)N1CCN(c2ccc3nccn3n2)CC1)CCC1c2ccccc2-c2ccccc21 | – |
| 61.7 | – | CN(CCC(=O)N1CCN(c2cccc(C(F)(F)F)c2)CC1)CCC1c2ccccc2-c2ccccc21 | – |
| 13.8 | 8320 | CN(CCC(=O)N1CCN(c2ccc([N+](=O)[O-])cc2)CC1)CCC(c1ccccc1)c1ccccc1 | – |
| 2.14 | – | CN(CCC(=O)N1CCN(c2cccc(=O)n2C)CC1)CCC1c2ccccc2-c2ccccc21 | – |
| 331 | 14500 | CN(CCC(=O)N1CCN(c2ccc([N+](=O)[O-])cc2)CC1)CCn1c2ccccc2c2ccccc21 | – |
| 0.324 | 8130 | CN(CCC(=O)N1CCN(c2ccc3nonc3c2)CC1)CCC1c2ccccc2Oc2ccccc21 | Kd [4]: 1450 nM; Kd [9]: 1620 nM; fold change (FC) (Rattus norvegicus): > 10000; Kd [11]: 2.14 nM |
| 31.6 | – | CN(CCC(=O)N1CCN(c2ccc(C(F)(F)F)cc2)CC1)CCC1c2ccccc2-c2ccccc21 | – |
| 4.57 | – | CN(CCC(=O)N1CCN(c2ccc3c(c2)OCO3)CC1)CCC1c2ccccc2-c2ccccc21 | – |
| 4.68 | 912 | CC(C)N(CCC(=O)N1CCN(c2ccc([N+](=O)[O-])cc2)CC1)CCC1c2ccccc2-c2ccccc21 | – |
